According to ChEMBL document CHEMBL3351507, “11H-Pyrido[3',2':4,5]pyrrolo[3,2-c]cinnoline and pyrido[3',2':4,5]pyrrolo[1,2-c][1,2,3]benzotriazine: two new ring systems with antitumor activity” (2014):
Activity calls are given as the source filed them. No cut-off for these calls is given here.

Legend:
SW-620 = test: Cytotoxicity against human SW620 cells assessed as growth inhibition after 72 hrs by MTT assay; type: functional; settings: SW-620, 72 h
Summary of the method: (§1)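 NCI 60-cell-line panel screen. Compounds were tested at 5 concentrations in 10-fold dilution (10^-4 to 10^-8 M) across the full panel. GI50 was taken as the molar concentration giving 50% inhibition of net cell growth.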

Jurkat [1] = test: Induction of apoptosis in human Jurkat cells assessed as loss of plasma membrane asymmetry at 250 to 500 nM after 6 hrs by annexin V-FITC/propidium iodide staining-based flow cytofluorimetric analysis; type: functional, cell-based
Summary of the method: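 Jurkat cells were incubated with 250 or 500 nM compound for 6 h or 24 h. They were then double-stained with Annexin V-FITC and propidium iodide and analysed by flow cytometry (488 nm excitation; emission 525 and 585 nm). Mean ± SEM of 3 experiments.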

LoVo [2] = test: Anticlonogenic activity against human LoVo cells assessed as inhibition of colony formation of cells at 2.5 to 5 uM incubated for 24 hrs followed by compound washout measured after 1 to 2 weeks by crystal violet staining-based assay; type: functional, cell-based
COLO 205 = test: Cytotoxicity against human COLO205 cells assessed as growth inhibition after 72 hrs by MTT assay; type: functional; settings: COLO 205, 72 h
[3] = Cytotoxicity against human OVCAR4 cells assessed as growth inhibition after 72 hrs by MTT assay; type: functional; settings: OVCAR-4, 72 h; summary of the method: as §1
HT-29 = test: Cytotoxicity against human HT-29 cells assessed as growth inhibition after 72 hrs by MTT assay; type: functional; settings: HT-29, 72 h
DU-145 = test: Cytotoxicity against human DU145 cells assessed as growth inhibition after 72 hrs by MTT assay; type: functional; settings: DU-145, 72 h
NCI-H226 = test: Cytotoxicity against human NCI-H226 cells assessed as growth inhibition after 72 hrs by MTT assay; type: functional; settings: NCI-H226, 72 h
Jurkat [4] = test: Induction of apoptosis in human Jurkat cells assessed as mitochondrial membrane potential depolarization after 24 hrs by JC-1 staining-based flow cytometry; type: functional, cell-based
Summary of the method: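 After 24 h of treatment, Jurkat cells were resuspended in HBSS and stained with JC-1. Flow cytometry measured the percentage of cells with low potential (green monomer fluorescence). Mean ± SEM of 3 experiments.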

MDA-MB-468 = test: Cytotoxicity against human MDA-MB-468 cells assessed as growth inhibition after 72 hrs by MTT assay; type: functional; settings: MDA-MB-468, 72 h
Jurkat [5] = test: Cell cycle arrest in human Jurkat cells assessed as accumulation at S phase at 0.25 uM after 24 hrs by propidium iodide staining-based flow cytometry (reference value: 15.5%); type: functional
CCRF-CEM = test: Cytotoxicity against human CCRF-CEM cells assessed as growth inhibition after 72 hrs by MTT assay; type: functional
LoVo [6] = test: Anticlonogenic activity against human LoVo cells assessed as inhibition of colony formation of cells at 0.625 to 10 uM incubated for 24 hrs followed by compound washout measured after 1 to 2 weeks by crystal violet staining-based assay; type: functional, cell-based

COc1cc2nnn3c4ncccc4c(N=O)c3c2cc1OC
GI50 (SW-620): 0.21 µM | Activity (Jurkat [1]): inactive | inhibition (LoVo [2]): Active | GI50 (COLO 205): 5.26 µM | GI50 [3]: 1.91 µM | GI50 (HT-29): 0.79 µM | GI50 (DU-145): 1.99 µM | GI50 (NCI-H226): 3.7 µM | Activity (Jurkat [4]): Dose-dependent effect | GI50 (MDA-MB-468): 0.16 µM | Activity (Jurkat [5]): 15.4% | GI50 (CCRF-CEM): < 0.01 µM

COc1ccc2c(c1)nnn1c3ncccc3c(N=O)c21
GI50 (SW-620): 0.27 µM | Activity (Jurkat [1]): inactive | GI50 (COLO 205): 0.68 µM | GI50 [3]: 1.29 µM | GI50 (HT-29): 0.62 µM | GI50 (DU-145): 1.86 µM | GI50 (NCI-H226): 4.14 µM | inhibition (LoVo [6]): Active | Activity (Jurkat [4]): Dose-dependent effect | GI50 (MDA-MB-468): 0.032 µM | Activity (Jurkat [5]): 25.1%

COc1cc2nnc3c4cccnc4[nH]c3c2cc1OC
GI50 (SW-620): 0.44 µM | GI50 (COLO 205): 2.96 µM | GI50 [3]: 1.6 µM | GI50 (HT-29): 1.34 µM | GI50 (DU-145): 2.1 µM | GI50 (NCI-H226): 1.94 µM | GI50 (MDA-MB-468): 0.23 µM

O=Nc1c2cccnc2n2nnc3ccc(Cl)cc3c12
GI50 (SW-620): 0.19 µM | GI50 (COLO 205): 1 µM | GI50 [3]: 0.98 µM | GI50 (HT-29): 0.91 µM | GI50 (DU-145): 0.61 µM | GI50 (NCI-H226): 2.19 µM | GI50 (MDA-MB-468): 0.14 µM | GI50 (CCRF-CEM): 0.023 µM

COc1ccc2c(c1)nnc1c3cccnc3[nH]c21
GI50 (SW-620): 0.38 µM | Activity (Jurkat [1]): inactive | inhibition (LoVo [2]): Active | GI50 (COLO 205): 1.13 µM | GI50 [3]: 1.41 µM | GI50 (HT-29): 0.75 µM | GI50 (DU-145): 1.88 µM | GI50 (NCI-H226): 2.62 µM | Activity (Jurkat [4]): Dose-dependent effect | GI50 (MDA-MB-468): 0.067 µM | Activity (Jurkat [5]): 24.1%
